Data set [1] is described as follows: Partition coefficient (logD7.4). It counts as physicochemical. The note with it: octanol/water, pH 7.4.
Data set [2] in a line: Alkaline hydrolysis rate of the compound. Format: ADME. The method, boiled down:
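Alkaline hydrolysis rate constants measured at several pH values at 25 °C. Loss of the long-wavelength UV chromophore (λmax typically 300-345 nm) was followed by spectrophotometer.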

A further data set concerns the target T1, Neutrophil elastase (Homo sapiens, UniProt P08246).
T1 sequence (P08246 whole entry): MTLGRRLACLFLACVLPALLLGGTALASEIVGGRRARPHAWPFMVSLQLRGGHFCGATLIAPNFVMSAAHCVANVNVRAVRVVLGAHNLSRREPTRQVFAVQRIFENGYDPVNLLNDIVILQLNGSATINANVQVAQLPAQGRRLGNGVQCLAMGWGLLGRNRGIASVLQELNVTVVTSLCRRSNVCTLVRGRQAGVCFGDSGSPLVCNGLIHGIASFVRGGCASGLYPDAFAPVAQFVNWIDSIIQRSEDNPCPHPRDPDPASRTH
The data set is described as follows: Inhibition of human leukocyte elastase.

With `Cc1ccc2c(=O)oc(NC(C)C)nc2c1C`, the logD in data set [1] amounted to 3.8. Further, the “Log kOH-” value in data set [2] is listed as 0.46. On Neutrophil elastase, affinity was put at a Ki of 708 nM.
Consider `NC(=O)C1CCCN1c1nc2ccccc2c(=O)o1` (stereo unspecified), for which, in data set [1], the logD is 0.4. Moreover, the “Log kOH-” value in data set [2] is 1.21. On Neutrophil elastase, this compound showed a Ki of 178 nM.
Compound `COC(=O)C(Nc1nc2ccccc2c(=O)o1)c1ccccc1` (stereo unspecified) registered a logD in data set [1] of 2.6. The “Log kOH-” value in data set [2] amounted to 1.39. On Neutrophil elastase, this compound showed a Ki of 46.8 nM.
Turning to `Nc1ccc(CNc2nc3ccccc3c(=O)o2)cc1`, the logD in data set [1] is 2. In addition, the “Log kOH-” value in data set [2] was found to be 1.36. Moreover, on Neutrophil elastase, affinity was put at a Ki of 1230 nM.
`CCCCNc1nc2ccccc2c(=O)o1` showed a logD in data set [1] of 3.1. For the same compound, in data set [2], the “Log kOH-” value is given as 1.09.
In turn, `CNc1nc2ccccc2c(=O)o1` had a logD in data set [1] of 1.7. The “Log kOH-” value in data set [2] stood at 1.38.
As for `CC(C)N(c1nc2ccccc2c(=O)o1)C(C)C`, the logD in data set [1] was 3.7. In addition, the “Log kOH-” value in data set [2] was determined as 0.79. In addition, the Ki at Neutrophil elastase was 2570 nM.
Regarding `COC(=O)[C@H](Nc1nc2ccccc2c(=O)o1)c1ccccc1`, in data set [1], the logD was found to be 2.6. Also, in data set [2], the “Log kOH-” value is on record as 1.39. The affinity on Neutrophil elastase corresponds to a Ki of 27.5 nM.
As for `CCc1cc(N)cc2nc(NC(C)C)oc(=O)c12`, in data set [1], the logD is 1.6. In data set [2], the “Log kOH-” value is -1.26. Besides, affinity at Neutrophil elastase was put at a Ki of 17 nM.
For the compound `O=c1oc(NCc2ccccc2)nc2ccccc12`, the logD in data set [1] is 2.8. For the same compound, in data set [2], the “Log kOH-” value is 1.12. The compound further showed a Ki at Neutrophil elastase of 955 nM.
For `CCOc1nc2cc(N)cc(CC)c2c(=O)o1` the same measures were 2.7, -0.54 and 10 nM.
As for `Cc1cccc2nc(C(F)(F)C(F)(F)C(F)(F)F)oc(=O)c12`, in data set [1], the logD was 2.9. In data set [2], the “Log kOH-” value is reported as 2.75. This compound showed a Ki at Neutrophil elastase of 30.9 nM.
`O=c1oc(NC2CCCCC2)nc2ccccc12` registered a logD in data set [1] of 3.5. Besides, in data set [2], the “Log kOH-” value is given as 0.89. The same compound gave a Ki at Neutrophil elastase of 112 nM.
For `Cc1nc2ccccc2c(=O)o1`, the logD in data set [1] came out at 1.3. For the same compound, the “Log kOH-” value in data set [2] came to 1.69. The Ki on Neutrophil elastase was 4790 nM.
As for `NC(=O)[C@@H]1CCCN1c1nc2ccccc2c(=O)o1`, the logD in data set [1] stood at 0.4. Further, the “Log kOH-” value in data set [2] was found to be 1.21. For the same compound, the Ki at Neutrophil elastase was 240 nM.
The like results for `CC(C)NC(=O)[C@H](CC(N)=O)Nc1nc2ccccc2c(=O)o1` were, in that order, 0.2, 1.45 and 2140 nM.
Take `O=c1oc(C(F)(F)F)nc2ccccc12`: the logD in data set [1] is 1.9. Moreover, in data set [2], the “Log kOH-” value stood at 3.52. Affinity on Neutrophil elastase was put at a Ki of 170 nM.
For the compound `CC(C)NC(=O)[C@H](CCC(N)=O)Nc1nc2ccccc2c(=O)o1`, the logD in data set [1] was -0.3. The “Log kOH-” value in data set [2] was determined as 1.3. The compound also showed a Ki on Neutrophil elastase of 550 nM.
In turn, `O=c1oc(SCc2ccccc2)nc2ccccc12` showed a logD in data set [1] of 3.6. Also, in data set [2], the “Log kOH-” value is given as 2.33. The Ki on Neutrophil elastase was 39.8 nM.
Turning to `CC[C@H](C)[C@H](Nc1nc2ccccc2c(=O)o1)C(=O)OC`, the logD in data set [1] came out at 2.6. Further, the “Log kOH-” value in data set [2] is given as 1.32. Also, the Ki at Neutrophil elastase is 214 nM.
On to `Cc1ccc2nc(C)oc(=O)c2c1`, for which, in data set [1], the logD came to 1.8. Moreover, the “Log kOH-” value in data set [2] came to 1.36. The Ki on Neutrophil elastase is 34700 nM.
In data set [1], `Cc1nc2c(C)cccc2c(=O)o1` showed a logD of 2.1. For the same compound, in data set [2], the “Log kOH-” value worked out at 1.18. In addition, the affinity at Neutrophil elastase corresponds to a Ki of 7410 nM.
The like results for `COC(=O)[C@H](CC(C)C)Nc1nc2cccc(C)c2c(=O)o1` were, in that order, 3.7, 0.59 and 251 nM.
Take `Cc1cccc2nc(NC(C)C)oc(=O)c12`: the logD in data set [1] worked out at 3. Also, in data set [2], the “Log kOH-” value is listed as 0.41.
In data set [1], `CCCCCCNc1nc2ccccc2c(=O)o1` returned a logD of 3.8. Further, in data set [2], the “Log kOH-” value was 0.96.

The values above are taken from ChEMBL document CHEMBL1125034, “Design and synthesis of 4H-3,1-benzoxazin-4-ones as potent alternate substrate inhibitors of human leukocyte elastase” (J Med Chem, 1990).
